Experimental data reported in the EternaBench riboswitch data.

System: MS2 coat protein
Assay: apparent Kd, MS2 coat protein; higher = weaker binding; RNA-MaP array; FMN 200 µM where present
Method in brief: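 The apparent Kd is reported as the median of filtered per-cluster binding-curve fits. To get these curves, designs transcribed by stalled E. coli RNA polymerase on Illumina sequencing-chip clusters were titrated with SNAP-549-labelled MS2 coat protein from 0.7 or 1.5 nM, doubling to 3 µM. Titrations were run without and then with constant ligand in 100 mM Tris-HCl pH 7.5, 80 mM KCl, 4 mM MgCl2, BSA, DTT, yeast tRNA and Tween-20, and green signal was normalised to red-channel RNA signal and control-cluster median Fmax.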

[1] = designed as: OFF switch for flavin mononucleotide, no ligand
[2] = ligand present: flavin mononucleotide, designed as: OFF switch for flavin mononucleotide
[3] = designed as: ON switch for flavin mononucleotide, no ligand
[4] = ligand present: flavin mononucleotide, designed as: ON switch for flavin mononucleotide

Row | Sequence | apparent Kd [1] [nM] | apparent Kd [2] [nM] | apparent Kd [3] [nM] | apparent Kd [4] [nM]
1 | GUAAUAAAGAUCCAAUUAUACAACAUGAGGAUCACCCAUGUGCAGGAUAUCGUGUGUUUUUUAUUCGAGAAGGGCAAAUUCAUU | 51.9 | 146 | – | –
2 | UACAUGAGGAUCACCCAUGUUUUGUCGUGUAUGGUAUUUAUCUAGGAUAUCAUUUUAUUUAGUUAUGAGAAGGAGAAUAUUAAU | 28.9 | 34.4 | – | –
3 | CUAUGAGCGAUAGGAUAUACUGAGAUUGAGUGGGUAGAAGGAUCGAUAGUGUAGAAGACAUGAGGAUCACCCAUGUUAUGGGUU | – | – | 726 | 501
4 | GACUUGUUAGGAUAUCUUACAUUUGCAUCAUAGUUACCAUUGGAGAAGGGACAUGAGGAUCACCCAUGUUUGGU | 40 | 39.8 | – | –
5 | UAGUGAUUGCAAGGAUAUGCUUAUGUUUAAUUUUUUUUAAUAUCUAACAUGAGGAUCACCCAUGUGCAGAAGGUGCUUGAUUUG | – | – | 66.1 | 58.7
6 | GGGCCGGUGGAGAAGGAGCUUGCAAAAUGCAUGCUAGGAUAUCCACAUGAGGAUCACCCAUGUGGGAAUAUCUGGUUUUCACAG | 3.98 | 5.05 | – | –
7 | AAAGGCCGAGGAUAUACAUGAGGAUCACCCAUGUGGACUCUGCAGAAUUGAUACCUAGGUAGAAGGUGGACCGG | 14.9 | 15.2 | – | –
8 | AAUUAAUUAAUUAAUUGGACGAUACAUGAGGAUCACCCAUGUAAGGAUAUGCAGUGGAAUACACUGCAGAAGGUACAUACGUCC | 15.4 | 25.5 | – | –
9 | UGAGACCUCACAGGAUAUGCUGGACUUUGUCCAGCAGAAGGGUGAAAACAUGAGGAUCACCCAUGUAUGGUCUCCAAAUUUAAU | – | – | 164 | 12.7
10 | CUCGGCGCACAGAAGGAUCGGUACAUGAGGAUCACCCAUGUAAGCAAAGAUAGGAUAUGUGGAGCUUACAGGGAAAUUGAACAA | – | – | 74.6 | 10.8
11 | GGGUACAUCGGAGGAUAUCAUGUAAAUACAUGAGGAUCACCCAUGUCGAUGGAGACAUCGGAGAUUGAGAAGGCCGAUGUACCG | – | – | 452 | 25.9
12 | GUAGAGUAGUGAGGAUAUACGAGUACGAUAGUACGGCGAUCCAAUAAUACAUGAGGAUCACCCAUGUAGAAGGCACUUCUCUAC | 8.53 | 98.7 | – | –
13 | UGAAAUCAUGUAGGAUAUGCAUGGCGAAGCUACGCAGAAGGACAUGAGGAUCACCCAUGUUCUAGCUACCGAGUACGGUGGCAA | 23.1 | 121 | – | –
14 | CAGCAAUGUGAGAAGGCUGCUCCGAUAAGGAGCAGAGGAUAUUACAUGAGGAUCACCCAUGUAUGAACCAAUAGCUGAAAUAAA | 6.01 | 28.3 | – | –
15 | AUAUAACAUGAGGAUCACCCAUGUCAACAAAGUCGAGGAUAUGGGCAAAUAAAAUAAGAACCAGAAGGCGAAUAAU | – | – | 291 | 51.9
16 | ACAUUUAAUACAGGAUAUGUAUGUAUACAAUAGAUUGGUUUUAUCACAUCAACAGAAGGGUAGAACAUGAGGAUCACCCAUGUA | – | – | 114 | 79.8
17 | GCGGAGAUACAGAAGGGAUAGGCCCUGGGCUAGUCAGGAUAUGUACGACGCAUCGUACAUGAGGAUCACCCAUGUAGCCGCUUG | – | – | 278 | 189
18 | AUCAGCUCGUCAGGAUAUACGUCACUGCGUCAGCAGUGUGGUAAGAUCACAUGAGGAUCACCCAUGUAGAAGGGACGAGUUGAU | 13.6 | 310 | – | –
19 | UUUUAACAUGAGGAUCACCCAUGUGAGGAUAUCGAAAUUUAUAUUAAUAUUUUUAUUACGAGAAGGCACAUUUU | 73.5 | 69.8 | – | –
20 | CAGCGAUAGCUGAACAAUCUAUCACAGGAUAUUCAUGAAACAUGAGGAUCACCCAUGUGAAAUUGGGAGAAGGGUGAUAGAUUG | – | – | 12.7 | 5.36
21 | ACCUAUUUGGAGAAGGCCAGAAUGAUUAGGCUAAGGCGUGAUCCUGCAUGGAGGAUAUCCAAAACAUGAGGAUCACCCAUGUUC | – | – | 130 | 71.2
22 | GGAUAGGAUAGAGGAUAUACGUGCUAGAGAUACUAGCAAAAUUUCCUCACAUGAGGAUCACCCAUGUAGAAGGCUGUCCUAUCG | 10.6 | 193 | – | –
23 | UUACUAUUGCAGAAGGCUAAAUAAUAUAUAAAUGGAGGAUAUGCAACAUGAGGAUCACCCAUGUUUCACCCAUAUGAGGAUCAC | 7.7 | 9.14 | – | –
24 | CUCUUCUCUGAGGAUAUUUUAUGUGUGGACGUGAAAGAAGGCAGUACAUGAGGAUCACCCAUGUGUCCCUCUGU | 126 | 216 | – | –
25 | AAUAAACACACAGGAUAUAGCAUCGUCGUUGCGAACUUAGCGACGUCGAUGCUAGAAGGGUGAAAACAUGAGGAUCACCCAUGU | – | – | 80.9 | 20.1
26 | AAUAUAAAGAGCUGGAACCUAAUAACAUGAGGAUCACCCAUGUAGGAUAUCAGCACGAUAAGUGCUGAGAAGGACAUCCAGCUC | 14.7 | 14.8 | – | –
27 | UGUCCAUAGCAGAAGGACAUGAAUAAAUAUGAAAACAUGAGGAUCACCCAUGUAGGAUAUGCUAUGGACUAAGAGCGAAAGCUC | 7.68 | 49.3 | – | –
